Data as given in article PMC5598529 (Toxicology Reports, 2014).
Entries after “also recorded” stand apart in the source; their conditions may differ.

What was measured:
Assay type in all cases: cell-based, human
[1] = system: catalase (CAT) activity in Caco-2 cells; test: Antioxidant enzyme assay: catalase; details: 10 days, 1, 5, 10 and 25 μM, vs control
Method in brief: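 Cells at 1.5 × 10^5/well were exposed next day to 1–25 μM test compound or vehicle, renewed every 48 h. At day 10 they were sonicated in 50 mM phosphate pH 7 with 1 mM EDTA. Catalase was measured in the 105,000 × g (1 h, 4 °C) supernatant as H2O2 decomposition followed at 240 nm for 30 s. Specific activity is given as % of control.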

[2] = system: Caco-2 cells; test: Intracellular ROS; details: 6 h exposure, p < 0.05; for H2O2 production, direction of effect: 25 or 100 μM, vs control
Method in brief: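 Cells were plated at 5 × 10^4/well and grown 48 h in 10% FBS medium, then washed with PBS. They were exposed for 6 h at 37 °C to 25 or 100 μM test compound in HBSS containing 5 μM H2-DCFDA; controls had 0.025% DMSO. After PBS washes, fluorescence was read at ex 485/em 530 nm.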

[3] = system: Caco-2 cells; test: Lipid peroxidation measurement; details: 48 h exposure; for Lipid peroxidation, concentration given for the effect: p < 0.01; for TBARS level with respect to control: 25 μM
Method in brief: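 Cells were seeded at 1.25 × 10^5/well and exposed for 48 h to 25 or 100 μM test compound. Culture medium was mixed with HCl and TBA buffer, heated 10 min at 95 °C, ice-cooled and extracted with n-butanol. Absorbance was read at 532 nm. MDA equivalents were calculated from a TMOP calibration curve.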

[4] = system: Caco-2 cell monolayer; test: Phenol red diffusion; details: 1-25 μM, day 10, vs control
Method in brief: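 Monolayers were grown on collagen-coated Transwells (2.5 × 10^5 cells/well) for 4 days. Then 1, 5, 10 or 25 μM test compound or 0.1% DMSO was added to both compartments in 4% FBS medium, renewed every 2 days. At day 10, phenol red medium was placed apically and phenol red-free medium basolaterally. Apical-to-basolateral diffusion over 4 h was read at 560 nm and expressed as percent diffusion.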

[5] = system: phospho-Akt (Ser473) in Caco-2 cells; test: Western blot analysis of Akt; details: 25 μM, compared to control
Method in brief: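 Cells at 1.5 × 10^5/well were exposed 20 h after seeding to 25 μM of each test compound or the mixture for 10 days. Lysis was in RIPA with protease and phosphatase inhibitors. 25 μg protein was resolved by SDS-PAGE and blotted to nitrocellulose. Blots were probed overnight at 4 °C with anti-phospho-Akt Ser473 (1/2000) and anti-Akt1/2/3 (1/1000), then detected with 800 nm infrared-dye secondaries and quantified by relative fluorescence. Three independent experiments.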

[6] = system: Caco-2 cells; test: MTT cell viability assay; details: for concentration at which impact on viability appeared: appeared later (J7); for Cell viability (J10), concentration given for the effect: day 10, p < 0.05; for concentration at which toxicity was observed: 3 days-period of exposure
Method in brief: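 Caco-2 (passage 25–39) were seeded at 5 × 10^4/well. After 20 h they received 0.1–100 μM test compound, alone or as an equimolar mixture, in 4% FBS medium, renewed every 48 h, for 3, 7 and 10 days. MTT (0.5 mg/ml in RPMI) was added for 4 h at 37 °C and stopped with SDS/NaOH. Absorbance was read at 570/690 nm as % of DMSO control; EC50 was taken from the dose–response curve. Three experiments, each in quadruplicate.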

[7] = system: Caco-2 cell monolayer; test: Transepithelial electrical resistance; details: for TEER (J10), direction of effect: 1-25 μM, 10 days, vs control; for TEER (J10), concentration given for the effect: day 10
Method in brief: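 Caco-2 were grown on collagen-coated Transwells (2.5 × 10^5 cells/well) for 4 days. They were then exposed apically and basolaterally to 1, 5, 10 or 25 μM test compound or 0.1% DMSO, renewed every 2 days. Resistance was measured at days 0, 3, 7 and 10 and expressed in Ω cm2. Mean ± SEM of 3 independent experiments, each in triplicate.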

[8] = system: Alkaline phosphatase activity in Caco-2 cells; test: Alkaline phosphatase assay for cell differentiation; details: for ALP activity (J10), direction of effect: 1-25 μM, 10 days, vs control, p < 0.01; for ALP activity (J10), concentration given for the effect: day 10, p < 0.01
Method in brief: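 Caco-2 seeded at 1.125 × 10^5 cells/well and treated next day with 1, 5, 10 or 25 μM of test compound, or 0.1% DMSO vehicle, for 10 days in 4% FBS medium, renewed every 48 h. Cells were scraped into cold 50 mM Tris pH 7.5 and needle-homogenised. Lysate ALP hydrolysed pNPP over 30 min at pH 10.4, 37 °C; p-nitrophenol read at 405 nm, per mg protein, as % of control.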

[9] = system: Caco-2 cells; test: Detection of apoptosis and necrosis by Hoechst 33342 and PI staining; details: 25 μM, 48 h; for Percent of necrosis in treated vs control cells: ratio of percentage of necrotic cells in treated versus untreated cells
Method in brief: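 Cells were seeded at 1.25 × 10^5/well. After 20 h they received 25 μM test compound, alone or as an equimolar mixture, for 48 h. They were stained with Hoechst 33342 (5 μg/ml) plus PI (1 μg/ml) for 30 min at 37 °C in the dark, then washed. Normal, apoptotic and necrotic cells were counted in four random fields per well. Three independent experiments, each in triplicate.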

[10] = system: glutathione peroxidase (GPx) activity in Caco-2 cells; test: Antioxidant enzyme assay: glutathione peroxidase; details: 10 days, 1, 5, 10 and 25 μM, vs control
Method in brief: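 GPx activity was measured in Caco-2 exposed to 1–25 μM test compound or vehicle for 10 days. Cells were sonicated in 50 mM phosphate pH 7 with 1 mM EDTA and the 105,000 × g supernatant was used. The assay was coupled to glutathione reductase with H2O2 and NADPH, and NADPH loss was followed at 340 nm. Specific activity is given as % of control.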

[11] = system: superoxide dismutase (SOD) activity in Caco-2 cells; test: Antioxidant enzyme assay: superoxide dismutase; details: 10 days, 1, 5, 10 and 25 μM, vs control
Method in brief: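 Supernatant at 105,000 × g from sonicated Caco-2 was used, after 10 days' exposure to 1–25 μM test compound or vehicle. Superoxide came from xanthine–xanthine oxidase, and inhibition of NBT reduction was followed kinetically at 560 nm for 5 min over several protein amounts. One unit inhibits formazan formation by 50%. Specific activity is given as % of control.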

[12] = system: Caco-2 cells; test: Observation of morphologic changes; details: 25 μM, 72 h, phase contrast microscopy
Method in brief: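 Cells were seeded at 1.125 × 10^5/well and grown 20 h. They were then exposed to 25 μM test compound for 72 h and morphology was examined by phase-contrast microscopy.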

Compound	CAT activity [1]	H2O2 production, concentration given for the effect [2] [µM]	Lipid peroxidation, concentration given for the effect [3] [µM]	Apparent permeability (J10) (phenol red diffusion), direction of effect [4]	level of phospho-Akt (Ser473) [5]	concentration at which impact on viability appeared [6] [µM]	Cell viability (J10), concentration given for the effect [6] [µM]	TEER (J10), direction of effect [7]	TEER (J10), concentration given for the effect [7] [µM]	ALP activity (J10), direction of effect [8]	ALP activity (J10), concentration given for the effect [8] [µM]	H2O2 production, direction of effect [2]	Percent of necrosis in treated vs control cells [9]	GPx activity [10]	TBARS level with respect to control [3] [%]	SOD activity [11]	morphological changes / cell density [12]	concentration at which toxicity was observed [6] [µM]	other results
CC1(C)[C@H](C(=O)O[C@H](C#N)c2cccc(Oc3ccccc3)c2)[C@@H]1/C=C(\Cl)C(F)(F)F (racemic) [LCT, lambda-cyhalothrin]	increase	100	100	decrease of membrane permeability	greatest impact	1	1	significant increase	25	increased its activity	1	–	–	–	–	–	–	–	–
CC1(C)[C@H](C(=O)O[C@H](C#N)c2cccc(Oc3ccccc3)c2)[C@@H]1C=C(Br)Br [DTM, deltamethrin]	increase	25	100	decrease of membrane permeability	–	8	8	significant increase	10	increased its activity	1	strongest effect	2.7	–	–	–	–	–	–
COP(=S)(OC)Oc1ccc([N+](=O)[O-])c(C)c1 [FNT, fenitrothion]	–	25	25	increase of the apparent permeability	–	–	5	net decrease	10	decreased ALP activity	5	strongest effect	4.4	increase	167.66	increase	reduction of cell density	1	–
N#Cc1nn(-c2c(Cl)cc(C(F)(F)F)cc2Cl)c(N)c1[S+]([O-])C(F)(F)F (stereo not shown) [FPN, fipronil]	–	100	25	–	reduced level; also recorded: greatest impact	5	5	failed to produce a clear and noticeable change	–	decreased ALP activity	10	strongest effect	3.2	increase	192.45	–	reduction of cell density	–	apoptotic cells ([9]; vs control): huge increased; percentage of necrotic cells ([9]; vs control): increased to a lesser extent; EC50 ([6]; Caco-2 cells, 10 days exposure, 0.1-100 μM, mean ± SEM): 18.1 ± 0.5 µM
O=C(NC(=O)c1c(F)cccc1F)Nc1cc(Cl)c(F)c(Cl)c1F [TBZ, teflubenzuron]	no change	100	25	increase of the apparent permeability	–	–	5	net decrease	5	increased its activity	5	–	3.8	no change	–	no change	–	5	–
